According to ChEMBL document CHEMBL1155847, “Novel indoline-based acyl-CoA:cholesterol acyltransferase inhibitor with antiperoxidative activity: improvement of physicochemical properties and biological activities by introduction of carboxylic acid” (J Med Chem, 2008):
Values after ≈ are worked out from the molar mass of the structure shown. Active and inactive are the calls of the source. No cut-off for these calls is given here.

What was measured:
[1] = biological target: T1, Sterol O-acyltransferase 1 (Homo sapiens, UniProt P35610); assay: Inhibition of ACAT-mediated esterified cholesterol accumulation in human THP1 cells exposed to acetyl-LDL during differentiation assessed as effect on foam cell formation; format: cell-based, THP-1
T1 sequence (P35610 whole entry): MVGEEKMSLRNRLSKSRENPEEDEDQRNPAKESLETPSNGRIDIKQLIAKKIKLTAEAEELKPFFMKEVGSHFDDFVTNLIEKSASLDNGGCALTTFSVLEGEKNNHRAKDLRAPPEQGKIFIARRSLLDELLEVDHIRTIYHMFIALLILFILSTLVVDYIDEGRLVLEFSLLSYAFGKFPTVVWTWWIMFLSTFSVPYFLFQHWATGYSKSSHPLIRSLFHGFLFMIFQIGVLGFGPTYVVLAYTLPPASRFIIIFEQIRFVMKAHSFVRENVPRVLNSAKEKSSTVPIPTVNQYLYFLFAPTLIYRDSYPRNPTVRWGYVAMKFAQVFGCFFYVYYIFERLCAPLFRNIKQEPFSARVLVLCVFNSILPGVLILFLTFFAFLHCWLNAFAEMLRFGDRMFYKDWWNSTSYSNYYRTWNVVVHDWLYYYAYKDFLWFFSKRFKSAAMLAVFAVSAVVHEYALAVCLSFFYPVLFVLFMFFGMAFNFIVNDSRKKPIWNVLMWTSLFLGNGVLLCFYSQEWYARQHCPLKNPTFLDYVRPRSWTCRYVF

[2] = biological target: T2, Acyl-CoA:cholesterol acyltransferase (Oryctolagus cuniculus, UniProt Q95214); assay: Inhibition of normocholesterolemic rabbit liver ACAT
T2 sequence (Q95214 whole entry): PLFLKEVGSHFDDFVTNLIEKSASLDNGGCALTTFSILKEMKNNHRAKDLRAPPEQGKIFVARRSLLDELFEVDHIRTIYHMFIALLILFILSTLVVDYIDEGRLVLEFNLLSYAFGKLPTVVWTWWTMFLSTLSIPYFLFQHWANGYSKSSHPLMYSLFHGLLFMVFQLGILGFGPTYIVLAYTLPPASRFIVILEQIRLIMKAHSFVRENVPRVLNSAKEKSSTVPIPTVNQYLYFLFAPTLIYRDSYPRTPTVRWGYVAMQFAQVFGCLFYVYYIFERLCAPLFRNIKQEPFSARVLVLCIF
Outline: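 Liver from normocholesterolemic male Japanese White rabbits homogenized in sucrose/phosphate/EDTA/dithioerythritol buffer pH 7.4. Microsomes collected by 12000g then 105000g spins. Then 30 nmol [1-¹⁴C]oleoyl-CoA added, 20 min at 37 °C. Cholesteryl ester extracted and separated by TLC.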

[3] = AUC in Sprague-Dawley rat at 10 mg/kg, po; format: ADME, organism-based; set-up: dose 10 mg/kg, route oral; conditions: plasma
Outline: (§1)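 Male SD rats, 6-7 weeks, fasted overnight, n = 3; single oral 10 mg/kg dose suspended in 5% arabic gum. Jugular-vein heparinized blood at 0.5, 1, 3, 5, 8, 24 h; plasma free-form compound by HPLC. AUC taken over 24 h.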

Brain = assay: Antiperoxidative activity in Sprague-Dawley rat brain assessed as inhibition of malonaldehyde level; format: functional, tissue-based
Outline: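 Cerebral cortex from male SD rats (6 weeks) homogenized in ice-cold 50 mM PBS pH 7.4, spun 1300g. Supernatant incubated 37 °C, 30 min with vehicle or compound. Stopped with 20% TCA; thiobarbituric acid reaction at 100 °C, 15 min; MDA read at 532 nm, less pre-assay MDA. Duplicate assay, n = 2.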

[4] = Solubility in water at pH 7.0; format: physicochemical
Outline: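 6 mg of compound shaken 30 min at room temperature in 3 mL 1/15 M potassium phosphate buffer pH 7.0, centrifuged and filtered (0.45 µm). Filtrate concentration by HPLC.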

[5] = Distribution coefficient, log D at pH 7.0; format: physicochemical; conditions: octanol/water
Outline: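 5 mg of compound in 5 mL octanol shaken 30 min at room temperature with 5 mL 1/15 M potassium phosphate buffer pH 7.0, then centrifuged. Both phases quantified by HPLC. log D taken as log of the octanol/buffer concentration ratio.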

Plasma = assay: Inhibition of LDL oxidation in genetically hypercholesterolemic KHC rabbit plasma assessed as malonaldehyde level after 1 hr; format: functional, cell-free; conditions: Oryctolagus cuniculus
Outline: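 LDL fraction isolated from plasma of male KHC rabbits and oxidized with CuSO₄ 5 µM at 37 °C for 1 h with vehicle or compound. Oxidation read as MDA. IC50 from duplicate tubes per concentration; n = 4.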

[6] = Inhibition of lipid peroxidation in genetically hypercholesterolemic KHC rabbit serum assessed as malonaldehyde level after 4 hrs; format: functional, cell-free; conditions: Oryctolagus cuniculus
Outline: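 Heparinized ear-artery plasma from KHC rabbits (2.4-2.7 kg) incubated with CuSO₄ 2 mM at 37 °C for 4 h with vehicle or compound. Lipid peroxide measured as MDA by kit. IC50 from duplicate tubes; n = 2.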

[7] = Cmax in Sprague-Dawley rat at 10 mg/kg, po; format: ADME, organism-based; set-up: dose 10 mg/kg, route oral; conditions: in vivo; outline: as §1
[8] = biological target: T2, Acyl-CoA:cholesterol acyltransferase; assay: Inhibition of ACAT in hyperlipidemic white rabbit adrenal microsomes assessed as esterified cholesterol accumulation; set-up: species or system Adrenal gland
Outline: (§2)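 Microsomes (12000g then 105000g spins at 4 °C, sucrose/phosphate/EDTA/dithioerythritol buffer pH 7.4) from hypercholesterolemic rabbit tissues, in 154 mM phosphate pH 7.4 with BSA. Compound preincubated 5 min at 37 °C, then 30 nmol [1-14C]oleoyl-CoA added. Reaction at 37 °C: adrenal 10 min, intestine 7.5 min, liver 20 min, macrophage 30 min. Labelled cholesteryl ester extracted and resolved by TLC. IC50 from duplicate tubes.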

Canis familiaris [9] = assay: Hypolipidemic effect in Western diet fed Beagle dog assessed as HDL:HDL cholesterol level at 3 mg/kg/day, po for 7 days; format: functional, Canis lupus familiaris
Outline: (§3)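 Male beagles (8.8-12.0 kg) fed a Western diet (meat, eggs, butter) for 7 days with once-daily oral dosing in 5% arabic gum, or vehicle (n = 3/group). […] blood 24 h after the last dose. Serum total and HDL cholesterol measured enzymatically.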

Canis familiaris [10] = assay: Hypolipidemic effect in Western diet fed Beagle dog assessed as LDL/VLDL cholesterol level at 3 mg/kg/day, po for 7 days; format: functional, Canis lupus familiaris; outline: as §3
Syrian golden hamster [11] = assay: Hypolipidemic effect in regular diet fed Syrian hamster assessed as HDL:HDL cholesterol level at 3 mg/kg/day, po for 3 weeks; format: functional, Mesocricetus auratus
Outline: (§4)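 Male Syrian hamsters, 9 weeks, regular diet for 3 weeks with once-daily oral dosing in 5% arabic gum, or vehicle (n = 5/group). Abdominal-aorta blood 24 h after the last dose, under pentobarbital. Serum total and HDL cholesterol by enzymatic kit.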

Rattus norvegicus [12] = assay: Hypolipidemic effect in high-cholesterol diet fed Wistar rat assessed as LDL/VLDL cholesterol level at 3 mg/kg/day, po for 3 days; format: functional
Outline: (§5)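 Male Wistar rats, 8-9 weeks, on a diet of 1% cholesterol, 0.5% cholic acid and 10% coconut oil for 3 days; dosed orally once daily in 5% arabic gum, or vehicle (n = 5/group). Fasted 5 h after the last dose; abdominal-aorta blood under pentobarbital. Serum total and HDL cholesterol measured enzymatically.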

[13] = biological target: T2, Acyl-CoA:cholesterol acyltransferase; assay: Inhibition of ACAT in microsomes from hyperlipidemic white rabbit macrophages assessed as esterified cholesterol accumulation; outline: as §2
[14] = biological target: T2, Acyl-CoA:cholesterol acyltransferase; assay: Inhibition of ACAT in hyperlipidemic white rabbit liver microsomes assessed as esterified cholesterol accumulation; set-up: species or system Microsome; outline: as §2
[15] = biological target: T2, Acyl-CoA:cholesterol acyltransferase; assay: Inhibition of ACAT in hyperlipidemic white rabbit intestine microsomes assessed as esterified cholesterol accumulation; set-up: species or system Microsome; outline: as §2
Oryctolagus cuniculus [16] = assay: Hypolipidemic effect in high-cholesterol diet fed Japanese white rabbit assessed as LDL/VLDL cholesterol level at 1 mg/kg/day, po for 7 days; format: functional
Outline: (§6)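 Male Japanese white rabbits (2.5-3.0 kg) fed 1% cholesterol diet for 7 days with once-daily oral dosing in 5% arabic gum, or vehicle (n = 5/group). Fasted overnight after the final dose; ear-artery blood. Serum total and HDL cholesterol by enzymatic kit.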

Oryctolagus cuniculus [17] = assay: Hypolipidemic effect in high-cholesterol diet fed Japanese white rabbit assessed as HDL cholesterol level at 1 mg/kg/day, po for 7 days; format: functional; outline: as §6
Syrian golden hamster [18] = assay: Hypolipidemic effect in regular diet fed Syrian hamster assessed as LDL/VLDL cholesterol level at 3 mg/kg/day, po for 3 weeks; format: functional, Mesocricetus auratus; outline: as §4
Cavia porcellus = assay: Adrenotoxicity in guinea pig at 100 mg/kg/day administered for 4 days; format: toxicity, organism-based; conditions: in vivo, 96 h
[19] = Cmax in Beagle dog at 10 mg/kg, po; format: ADME, organism-based, Canis lupus familiaris; set-up: dose 10 mg/kg, route oral; conditions: in vivo
Outline: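 Male beagles (9.0-11.6 kg, n = 4) dosed orally at 10 mg/kg as a 5% arabic gum suspension. Heparinized jugular-vein blood at 0.25, 0.5, 1, 2, 3, 5, 8, 12 h. Plasma free-form drug measured by HPLC.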

Rattus norvegicus [20] = assay: Hypolipidemic effect in high-cholesterol diet fed Wistar rat assessed as HDL cholesterol level at 3 mg/kg/day, po for 3 days; format: functional; outline: as §5
[21] = Cmax in Japanese white rabbit at 10 mg/kg, po; format: ADME, organism-based, Oryctolagus cuniculus; set-up: dose 10 mg/kg, route oral; conditions: in vivo
Outline: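 Oral 10 mg/kg in 5% arabic gum to male Japanese white rabbits (2.7-3.0 kg, n = 4). Ear-vein heparinized blood at 0.25, 0.5, 1, 2, 3, 5, 8, 24 h. Free-form concentration in plasma by HPLC.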

[22] = biological target: T1, Sterol O-acyltransferase 1; assay: Inhibition of ACAT-mediated esterified cholesterol accumulation in human THP1 cells exposed to acetyl-LDL after differentiation assessed as effect on foam cell formation; format: cell-based, THP-1
Outline: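 THP-1 cells first differentiated 3 days in RPMI-1640/10% FBS with PMA 200 nM and 2-mercaptoethanol 50 µM. Then washed and cultured 2 days with 50 µM 2-mercaptoethanol, acetyl-LDL 400 µg/mL from KHC rabbit plasma, and compound. Lipids extracted with hexane/isopropanol; esterified cholesterol = total minus free cholesterol, enzymatic; protein by Lowry. Duplicate assay, n = 4.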

[23] = biological target: Phosphatidylcholine-sterol acyltransferase (Rattus norvegicus) (UniProt P18424); assay: Inhibition of rat LCAT up to 10 uM
Sequence of Phosphatidylcholine-sterol acyltransferase (Rattus norvegicus) (P18424 whole entry, looked up): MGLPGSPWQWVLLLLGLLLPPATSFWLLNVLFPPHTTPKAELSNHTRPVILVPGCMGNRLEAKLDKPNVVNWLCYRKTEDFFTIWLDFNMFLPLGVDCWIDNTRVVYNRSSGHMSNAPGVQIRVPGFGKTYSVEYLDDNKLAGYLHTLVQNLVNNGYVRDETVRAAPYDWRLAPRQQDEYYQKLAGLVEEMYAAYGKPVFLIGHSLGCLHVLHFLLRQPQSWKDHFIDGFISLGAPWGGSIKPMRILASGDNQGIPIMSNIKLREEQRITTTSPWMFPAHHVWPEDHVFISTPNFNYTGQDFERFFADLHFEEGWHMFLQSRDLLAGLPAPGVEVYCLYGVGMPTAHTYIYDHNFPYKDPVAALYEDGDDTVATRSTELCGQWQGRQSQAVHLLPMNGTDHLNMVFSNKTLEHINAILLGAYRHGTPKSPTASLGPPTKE

SMILES	IC50 [1] [µM]	IC50 [2] [µM]	AUC [3] [ng·h/mL]	IC50 (Brain) [µM]	solubility [4] [µg/mL]	logD [5]	further results
CCCCCCCCN1CCc2c(C)cc(C)c(NC(=O)C(C)(C)CCC(=O)O)c21	> 10	> 10	5000	6.6			
CCCCCCCCN1CCc2c(C)c(CN)c(C)c(NC(=O)C(C)(C)C)c21.Cl.Cl					857	2.3	
CC(C)(Sc1cc(C(C)(C)C)c(O)c(C(C)(C)C)c1)Sc1cc(C(C)(C)C)c(O)c(C(C)(C)C)c1 [PROBUCOL]							IC50 (Plasma): 132 µM; IC50 [6]: 21.6 µM
CCCCCCCCN1CCc2c(C)cc(C)c(NC(=O)C(C)(C)C)c21.Cl					0.08	6.2	
Cc1cc(C)c(NC(=O)C(C)(C)C)c2c1CCN2CCCCCCCCCC(=O)O.Cl					732	2.8	
CCCCCCCCN1CCc2c(C)c(Cc3nnn[nH]3)c(C)c(NC(=O)C(C)(C)C)c21	> 10	> 10	6600	1.7	66 (≈ 150 µM)	3.7	
CCCCCCCCN1CC(CCC(=O)O)c2c(C)cc(C)c(NC(=O)C(C)(C)C)c21.Cl (stereo unspecified)					355	3.5	
Cc1cc(C)c(NC(=O)C(C)(C)C)c2c1CCN2CCCCCCCCCC(=O)O	> 10	5.5	100	48.3			
CCCCCCCCN1CCc2c(C)c(CC(=O)O)c(C)c(NC(=O)C(C)(C)C)c21 [PACTIMIBE]	1.8	1.2	1500	1.3			Cmax [7]: 2.2 µM; IC50 [8]: 15.9 µM; Activity (Canis familiaris [9]): 141.3 mg/dL; Activity (Canis familiaris [10]): 31.6 mg/dL; Activity (Syrian golden hamster [11]): 58.3 mg/dL; Activity (Rattus norvegicus [12]): 9.7 mg/dL; IC50 [13]: 1.9 µM; IC50 [14]: 0.69 µM; IC50 [15]: 0.72 µM; Activity (Oryctolagus cuniculus [16]): 119.5 mg/dL; Activity (Oryctolagus cuniculus [17]): 15.4 mg/dL; Activity (Syrian golden hamster [18]): 70.3 mg/dL; Activity (Cavia porcellus): Non-toxic; IC50 (Plasma): 0.98 µM; Cmax [19]: 26.8 µM; Activity (Rattus norvegicus [20]): 29.4 mg/dL; Cmax [21]: 7.2 µM; IC50 [22]: 0.3 µM; IC50 [6]: 4.4 µM
CCCCCCCCN1CCc2c(C)c(CC(=O)O)c(C)c(NC(=O)C(C)(C)C)c21							Activity [23]: inactive
CCCCCCCCN1CCc2c(C)c(CC(=O)O)c(C)c(NC(=O)C(C)(C)C)c21.CCCCCCCCN1CCc2c(C)c(CC(=O)O)c(C)c(NC(=O)C(C)(C)C)c21.O=S(=O)(O)O [PACTIMIBE SULFATE]					1450	2.9	
CCCCCCCCN1CC(CCC(=O)O)c2c(C)cc(C)c(NC(=O)C(C)(C)C)c21 (stereo unspecified)	3.6	5	1700	4.2			
CCCCCCCCN1CCc2c(C)cc(C)c(NC(=O)C(C)(C)C)c21			200	3.1			
CCCCCCCCN1CCc2c(C)cc(C)c(NC(=O)C(C)(C)CCC(=O)O)c21.Cl					401	3	
CCCCCCCCN1CCc2c(C)c(CN)c(C)c(NC(=O)C(C)(C)C)c21				4.2			
CC(C)c1cc(C(C)C)c(CC(=O)NS(=O)(=O)Oc2c(C(C)C)cccc2C(C)C)c(C(C)C)c1 [AVASIMIBE]	1.5	7.6					
